Screens: PubChem BioAssay, Johns Hopkins Ion Channel Center
Compounds with a hit are over-represented: about 2.3% of the library has one in this group of screens.
TRPC4 block: inhibitors of mouse TRPC4 channel, primary screen, Fluo4 calcium, HEK293 TRPC4beta/mu-opioid cells; actives 0.39% (n = 300,000); DAMGO-evoked Fluo4 calcium flux; hits give low values; AID 2247, 2010; B-score at 10 µM; Short transient receptor potential channel 4 (Mus musculus), Q9QUQ5;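 active = B-score over 3 SD under the library average, no early fluorescence shift, positive overall ratio signal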
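Signal: kinetic Fluo4 fluorescence imaging of calcium influx. Material: stable TRPC4beta/mu-opioid receptor HEK293 cells. Probe or stimulus: DAMGO in two steps, submaximal then maximal.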
TRPC4 agonist: activators of mouse TRPC4 channel, primary screen, Fluo4 calcium, HEK293 TRPC4beta/mu-opioid cells; actives 0.49% (n = 310,000); Fluo4 calcium fluorescence; hits give high values; B-score at 10 µM; AID 2237, 2010;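 active = B-score above 5 SD of library B-scores, and initial fluorescence ratio not above library mean plus 5 SD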;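 also: positive B-score marks a calcium rise read as TRPC4 activation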
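Assay system: HEK293 stable line with TRPC4beta plus mu-opioid receptor. Times: dye 45 min RT, read 110 s. Measured by: kinetic Fluo4 calcium fluorescence. Measure: B score of integrated ratio. Controls: assay buffer as low control, maximal DAMGO as high control.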
TRPC6 inhibitor: mouse TRPC6 channel inhibitors, primary screen, cell-based, HEK293, membrane potential dye; ACh-evoked depolarization; hits give low values; B-score at 10 µM; actives 1.1% (n = 310,000); AID 2553, 2010;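 active = B-score under library mean minus 3 SD, initial fluorescence not abnormally high, positive integrated signal ratio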;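 also: B-score derived from integrated fluorescence ratio over the kinetic read; more negative B-score means stronger inhibition of depolarization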
TRPC6 act: mouse TRPC6 channel activators, primary screen, cell-based, HEK293, membrane potential dye; B-score at 10 µM; HEK293-TRPC6 membrane potential dye fluorescence; hits give high values; actives 0.13% (n = 310,000); AID 2550, 2010; Short transient receptor potential channel 6 (Mus musculus), Q61143;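 active = B-score of the integrated fluorescence ratio above library mean plus 3 SD, and starting fluorescence ratio within library mean plus 5 SD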;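 also: higher score means more depolarization so channel activation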
TRPC4 PAM: positive allosteric modulators of TRPC4, primary screen, cell-based, mouse TRPC4beta, HEK293 mu-opioid, Fluo-4 calcium. B-score at 10 µM. DAMGO EC20, Fluo-4 Ca2+ flux; hits give high values. AID 2227, 2009. actives 0.42% (n = 310,000). Short transient receptor potential channel 4 (Mus musculus), Q9QUQ5;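 active = B-score of calcium response area above 5 SD of library B-scores, with initial fluorescence ratio within 5 SD of library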;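 also: B-score of integrated fluorescence ratio over time as area under calcium response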
TRPC4 sel inh 2: second check of whether TRPC6 inhibitors also affect mouse TRPC4 | shares compounds with TRPC6 inhibitor | HEK293 TRPC4/MOR, membrane potential dye fluorescence; channel activated by saturating DAMGO dose | inhibition, % at 10 µM | actives 42% (n = 920);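 active = compounds whose fluorescence signal differed from control wells by over 3 SD, either direction, in both duplicate plates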
TRPC4 spec: mouse TRPC4 modulation by TRPC6 hits, confirmation, selectivity assay for TRPC6 inhibitor project, cell-based, HEK293 TRPC4/mu-opioid, membrane potential dye; shares compounds with TRPC6 inhibitor; membrane potential fluorescence; activity change, negative = inhibition, % at 10 µM; actives 61% (n = 920); AID 2777, 2010;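 active = rise or fall in signal beyond 3 SD of buffer-only wells in both replicate plates, either sign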;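 also: integrated kinetic ratio of fluorescence range over baseline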
HEK293 MPD ctr 2-1: nonspecific membrane potential effects, parental HEK293, confirmation, counter-screen for TRPC6 inhibitor project, cell-based, second counter screen; shares compounds with TRPC6 inhibitor; parental HEK293 membrane potential dye fluorescence; maximal acetylcholine challenge after compound addition; AID 2779, 2010; actives 31% (n = 920); signal change vs control, % at 10 µM;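 active = membrane potential signal moving either way by over 3 SD of the maximum-effect control, in both duplicate plates, meaning non-specific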
HEK293 MPD ctr-1: membrane potential modulation in parental HEK293, confirmation, counter-screen for TRPC6 inhibitor project, cell-based. shares compounds with TRPC6 inhibitor. parental HEK293 membrane potential dye fluorescence. membrane potential signal change, % at 10 µM. actives 60% (n = 920);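 active = membrane potential signal shifting up or down by more than 3 SD of buffer-only wells, on both duplicate plates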
HEK293 MPD ctr-2: parental HEK293 membrane potential modulation, confirmation, counter-screen for TRPC6 modulator project, cell-based; shares compounds with TRPC6 inhibitor; membrane potential dye fluorescence; membrane potential signal change, % at 10 µM; actives 51% (n = 2,400); AID 488924, 2010;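 active = membrane potential signal moves up or down beyond 5 SD from buffer-only wells, on both duplicate plates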
HEK293 MPD ctr 2-2: second counter-screen for TRPC6 modulators: effect in parental HEK293 cells | shares compounds with TRPC6 inhibitor | membrane potential dye fluorescence; after compound, maximal acetylcholine stimulation | inhibition, % at 10 µM | actives 14% (n = 2,400) | AID 488926;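 active = membrane potential signal drops by more than 5 SD from the mean control signal, in both duplicate plates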;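 also: plate controls were acetylcholine ECmax control wells for no effect and buffer only wells for full effect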
TRPC4 ctr mod: TRPC4 modulation by TRPC6 hit compounds, confirmation, selectivity assay for TRPC6 modulator project, cell-based, HEK293 TRPC4/mu-opioid, membrane potential dye, mouse | shares compounds with TRPC6 inhibitor | membrane potential fluorescence | percent change from control (negative = decrease, positive = increase), % at 10 µM | actives 69% (n = 2,400);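 active = membrane potential signal moved up or down beyond 5 SD of buffer control wells, in both duplicate plates, actives on both sides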;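 also: plate controls were assay buffer wells for no effect and DAMGO maximal-effect wells for full effect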
TRPC4/MOR inh 2: mouse TRPC4 off-target activity of TRPC6 modulators, second screen; shares compounds with TRPC6 inhibitor; HEK293 TRPC4/mu-opioid, membrane potential dye fluorescence; stimulated with maximal-effect DAMGO; inhibition, % at 10 µM; actives 55% (n = 2,400); AID 488928;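 active = drop in membrane potential signal beyond 5 SD of the control wells in both duplicate plates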;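 also: TRPC4 counter screen for TRPC6 hits run under conditions tuned for TRPC6 not TRPC4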
TRPC6 block conf: mouse TRPC6 channel inhibitors, confirmation, HEK293 cells, membrane potential dye, duplicate; AID 488960, 2010; actives 43% (n = 3,300); inhibition, % at 10 µM; ACh-evoked depolarization; shares compounds with TRPC6 inhibitor;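 active = fluorescence ratio falls more than 5 SD below the full-stimulation control mean, in both duplicate runs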;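 also: integrated fluorescence ratio of peak minus minimum over baseline after agonist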
TRPC6 act conf: mouse TRPC6 channel activators, confirmation, HEK293 cells, membrane potential dye, duplicate; shares compounds with TRPC6 inhibitor; HEK293-TRPC6 membrane potential dye fluorescence, FDSS; activation, % at 10 µM; actives 11% (n = 2,800); AID 488961, 2010;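 active = ratio signal rise beyond 5 SD above unstimulated control wells' mean, seen in both duplicate runs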;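 also: plate controls were buffer EC0 wells for no effect and acetylcholine ECmax response for full effect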
* hit, by the source's call; i = inactive; . = no result given.

SMILES	TRPC4 block	TRPC4 agonist	TRPC6 inhibitor	TRPC6 act	TRPC4 PAM	TRPC4 sel inh 2	TRPC4 spec	HEK293 MPD ctr 2-1	HEK293 MPD ctr-1	HEK293 MPD ctr-2	HEK293 MPD ctr 2-2	TRPC4 ctr mod	TRPC4/MOR inh 2	TRPC6 block conf	TRPC6 act conf
CC(C)c1ccc2c(c1)C1(NN=C(c3ccccc3)S1)C(=O)N2 (stereo unspecified)	i	i	-5.69*	i	11*	.	.	.	.	-150.0%*	i	-33.0%*	75.0%*	45.5%*	i
CSCc1cc(N(C)c2ccccc2)nc(-c2ccccn2)n1	i	i	-7.16*	i	i	i	i	i	i	.	.	.	.	i	i
CCOc1ccc(CCNC(=O)COC(=O)c2cc(OC)c(OC)c(OC)c2)cc1OCC	i	i	i	i	i	.	.	.	.	.	.	.	.	.	.
CCN(CC)CCCN(C(=O)c1ccccc1F)c1nc(-c2ccc(OC)cc2)cs1	i	i	-7.12*	i	i	47.0%*	i	i	-0.1%*	.	.	.	.	51.2%*	i
Cc1ccc(C(OCCN(C)C)c2cccc(C(F)(F)F)c2)cc1 (stereo unspecified)	i	i	-5.44*	i	i	.	.	.	.	i	i	18.0%*	37.5%*	i	.
CNCCC1Sc2ccccc2Oc2ccccc21 (stereo unspecified)	i	i	-5.59*	i	i	.	.	.	.	86.0%*	i	41.0%*	59.0%*	i	.
Cc1ccc(OCC(=O)NNC(=O)c2cccnc2)cc1C	i	i	-5.71*	i	i	.	.	.	.	i	i	i	i	i	i
CCOCCCNC(=O)C1c2ccccc2C(=O)N2CCc3ccccc3C12 (stereo unspecified)	i	i	i	i	i	.	.	.	.	.	.	.	.	.	.
